*1 amine or outer side, *2 acyl side, *3 side chain or, on linkers, in order; H or OH if unused. Where a SMILES comes first, the peptide text is derived from it. [ ]: non-standard residue; d: D form. X1 = CC(C)=CCC/C(C)=C\C[C@@]12c3ccccc3N[C@@H]1N([*:1])C[C@@H]2C(=O)[*:2]
Tests used:
[1] = Activity at beta-galactosidase in Bacillus subtilis
How it was run: (§1)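 B. subtilis tester strain carrying an srfA-lacZ fusion that responds to added pheromone. Overnight culture diluted 100-fold, added to sample solution, incubated 37 °C, 5 h, 150 rpm. β-Galactosidase measured with o-nitrophenyl-β-D-galactopyranoside at 30 °C, read at 420 nm. Analogs tested at concentrations up to 300 nM.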

Bacillus subtilis = assay: Activity at beta-galactosidase in Bacillus subtilis relative to ComXRO-E-2; set-up: concentration or dose not given beside the values; how it was run: as §1

| SMILES | EC50 [1] | Activity (Bacillus subtilis) |
| --- | --- | --- |
| CC(C)=CCC/C(C)=C\C[C@@]12c3ccccc3N[C@@H]1NC[C@@H]2C(=O)N[C@@H](CCC(=O)O)C(=O)N[C@@H](CCC(N)=O)C(=O)O | > 300 nM | 15% |
| CC(C)=CCC/C(C)=C\C[C@@]12c3ccccc3N[C@@H]1N(C(=O)[C@@H](N)Cc1ccccc1)C[C@@H]2C(=O)N[C@@H](CCC(=O)O)C(=O)N[C@@H](CCC(N)=O)C(=O)O | 8 nM | 70% |
| CC(C)=CCC/C(C)=C\C[C@@]12c3ccccc3N[C@@H]1N(C(=O)[C@@H](N)Cc1ccccc1)C[C@@H]2C(=O)N[C@@H](CCC(=O)O)C(=O)O | 20 nM | 60% |
| CC(C)=CCC/C(C)=C\C[C@@]12c3ccccc3N[C@@H]1N(C(=O)[C@H](Cc1ccccc1)NC(=O)[C@H](C)NC(=O)CN)C[C@@H]2C(=O)N[C@@H](CCC(=O)O)C(=O)N[C@@H](CCC(N)=O)C(=O)O (H-GAF[X1]EQ-OH) | 10 nM | 95% |
| CC[C@H](C)[C@H](NC(=O)CN)C(=O)N[C@@H](Cc1ccccc1)C(=O)N1C[C@H](C(=O)N[C@@H](CCC(=O)O)C(=O)O)[C@]2(C/C=C(/C)CCC=C(C)C)c3ccccc3N[C@H]12 (H-GIF[X1]E-OH) | 20 nM | 80% |
| CC[C@H](C)[C@H](NC(=O)CN)C(=O)N[C@@H](Cc1ccccc1)C(=O)N1C[C@H](C(=O)N[C@@H](CCC(=O)O)C(=O)N[C@@H](C)C(=O)O)[C@]2(C/C=C(/C)CCC=C(C)C)c3ccccc3N[C@H]12 (H-GIF[X1]EA-OH) | 20 nM | 95% |
| CC[C@H](C)[C@H](N)C(=O)N[C@@H](Cc1ccccc1)C(=O)N1C[C@H](C(=O)N[C@@H](CCC(=O)O)C(=O)N[C@@H](CCC(N)=O)C(=O)O)[C@]2(C/C=C(/C)CCC=C(C)C)c3ccccc3N[C@H]12 (H-IF[X1]EQ-OH) | 6 nM | 100% |

Further molecules by falling EC50 [1], results first:

| EC50 [1] | Activity (Bacillus subtilis) | SMILES |
| --- | --- | --- |
| 160 nM | 55% | CC[C@H](C)[C@H](N)C(=O)N[C@@H](Cc1ccccc1)C(=O)N1C[C@H](C(=O)O)[C@]2(C/C=C(/C)CCC=C(C)C)c3ccccc3N[C@H]12 |
| 130 nM | 60% | CC[C@H](C)[C@H](NC(=O)CN)C(=O)N[C@@H](Cc1ccccc1)C(=O)N1C[C@H](C(=O)O)[C@]2(C/C=C(/C)CCC=C(C)C)c3ccccc3N[C@H]12 |
| 20 nM | 80% | CC[C@H](C)[C@H](N)C(=O)N[C@@H](Cc1ccccc1)C(=O)N1C[C@H](C(=O)N[C@@H](CCC(=O)O)C(=O)O)[C@]2(C/C=C(/C)CCC=C(C)C)c3ccccc3N[C@H]12 |
| 20 nM | 90% | CC[C@H](C)[C@H](NC(=O)CN)C(=O)N[C@@H](C)C(=O)N1C[C@H](C(=O)N[C@@H](CCC(=O)O)C(=O)N[C@@H](CCC(N)=O)C(=O)O)[C@]2(C/C=C(/C)CCC=C(C)C)c3ccccc3N[C@H]12 (H-GIA[X1]EQ-OH) |
| 3 nM | 100% | CC[C@H](C)[C@H](NC(=O)[C@@H](C)N)C(=O)N[C@@H](Cc1ccccc1)C(=O)N1C[C@H](C(=O)N[C@@H](CCC(=O)O)C(=O)N[C@@H](CCC(N)=O)C(=O)O)[C@]2(C/C=C(/C)CCC=C(C)C)c3ccccc3N[C@H]12 |
| 3 nM | 100% | CC[C@H](C)[C@H](NC(=O)CN)C(=O)N[C@@H](Cc1ccccc1)C(=O)N1C[C@H](C(=O)N[C@@H](C)C(=O)N[C@@H](CCC(N)=O)C(=O)O)[C@]2(C/C=C(/C)CCC=C(C)C)c3ccccc3N[C@H]12 (H-GIF[X1]AQ-OH) |
| 1 nM | 100% | CC[C@H](C)[C@H](NC(=O)CNC(=O)[C@H](C)N)C(=O)N[C@@H](Cc1ccccc1)C(=O)N1C[C@H](C(=O)N[C@@H](CCC(=O)O)C(=O)N[C@@H](CCC(N)=O)C(=O)O)[C@]2(C/C=C(/C)CCC=C(C)C)c3ccccc3N[C@H]12 (H-AGIF[X1]EQ-OH) |
| 1 nM | 100% | CC[C@H](C)[C@H](NC(=O)CN)C(=O)N[C@@H](Cc1ccccc1)C(=O)N1C[C@H](C(=O)N[C@@H](CCC(=O)O)C(=O)N[C@@H](CCC(N)=O)C(=O)O)[C@]2(C/C=C(/C)CCC=C(C)C)c3ccccc3N[C@H]12 (H-GIF[X1]EQ-OH) |
